Bioassay records from PubChem.
STAT1 activator – activators of IFN-gamma induced STAT1 signaling; NIH 3T3 STAT1-luciferase reporter, luminescence; 100% = IFN-gamma alone, no compound; activation (% of control), % at 5.5 µM; actives 2.6% (n = 200,000); AID 932;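 active = activation above the screen-wide mean activation plus 3 SD, cut at about 130% in these data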;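 also: raw ratio to IFN-gamma control signal so 100% means no change and 0% no light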
p97 ATPase inh – inhibitors of human p97 ATPase. P55072. recombinant p97 ATPase, Kinase-Glo ATP luminescence, 3 h. inhibition, % at 8 µM. actives 0.42% (n = 220,000). AID 1481; in the data active = inhibition above about 15%;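 also: 0% = DMSO vehicle and 100% = wells lacking enzyme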
Mdm2 ligase inh – Mdm2 E3 ligase (human) inhibition; Q00987; cell-based MDM2 ubiquitination luciferase reporter, 2 h; 0 = plate control, 100 = twice control, blank-subtracted; signal enhancement, % at 5 µM; actives 0.11% (n = 210,000); AID 1230;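 active = signal enhancement of 30% or more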;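 also: luminescence tracks abundance of the self-degrading MDM2-luciferase fusion protein; higher signal means inhibition of MDM2 E3 ligase activity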
Target sequence (Q00987 whole entry, looked up, the tested form may be a part): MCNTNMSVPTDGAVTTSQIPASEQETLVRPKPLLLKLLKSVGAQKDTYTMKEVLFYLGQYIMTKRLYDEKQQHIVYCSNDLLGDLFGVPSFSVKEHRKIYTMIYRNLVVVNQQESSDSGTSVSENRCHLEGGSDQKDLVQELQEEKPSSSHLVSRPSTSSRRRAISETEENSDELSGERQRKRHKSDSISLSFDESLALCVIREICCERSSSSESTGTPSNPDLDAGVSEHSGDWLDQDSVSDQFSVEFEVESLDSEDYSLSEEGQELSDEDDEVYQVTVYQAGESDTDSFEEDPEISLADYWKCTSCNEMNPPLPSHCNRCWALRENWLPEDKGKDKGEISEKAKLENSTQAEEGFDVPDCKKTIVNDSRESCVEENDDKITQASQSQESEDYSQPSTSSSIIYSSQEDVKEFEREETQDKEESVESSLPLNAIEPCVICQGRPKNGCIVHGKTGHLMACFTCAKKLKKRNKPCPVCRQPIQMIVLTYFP
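Material: Stable MDM2–luciferase fusion reporter cells | Amount: 2000 cells seeded into each well | Dosing: One concentration, 5 µM, with 0.2% DMSO | Incubation: 4 h cell settling then 2 h compound exposure, 37 °C | Measured by: Luciferase luminescence | Read-out basis: % enhancement relative to plate controls after blank subtraction | Benchmarks: Control and blank well means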
Wee1 stabilizer – blocks degradation of human Wee1 kinase; actives 1.2% (n = 220,000); HeLa Luc-Wee1K328M stability, luciferase luminescence; 100% = proteasome inhibitor MG132 effect; reporter increase, % at 5 µM;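 active = activation above the mean of all tested compounds plus 3 SD, set per screening run, cut at about 8.8% in these data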;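 also: cells exposed to compound for 20 h before luminescence read; 0% = DMSO alone and 100% = MG132 at 30 µM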
APP 5'UTR act – APP 5'UTR luciferase reporter activation | activation, % at 2 µM | SH-SY5Y APP 5'UTR luciferase reporter, luminescence; zero percent = DMSO vehicle wells | actives 1% (n = 190,000);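 active = activation above a set limit, based on mean plus 3 SD of controls, cut at about 140% in these data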
NF-kB expr up – compounds increasing NF-kB expression in human neuronal cells; AID 1239; fold change at 12.5 µM; NF-kB reporter expression; hits give high values; actives 1.6% (n = 190,000); in the data active = fold change above about 3.3
Wee1 stab conf – human Wee1 degradation inhibition, confirmation | shares compounds with Wee1 stabilizer | HeLa Luc-Wee1K328M degradation, luminescence; vehicle 0%, proteasome-blocked wells 100% | activation, % at 5 µM | actives 4% (n = 1,100) | AID 1410; in the data active = activation above about 8.9%
An asterisk follows results filed as active; . = not tested or not shown. Hits are enriched below; roughly 4.6% of the tested compounds scored in any of these assays.

SMILES	STAT1 activator	p97 ATPase inh	Mdm2 ligase inh	Wee1 stabilizer	APP 5'UTR act	NF-kB expr up	Wee1 stab conf
Cn1c(CNc2ccc(Cl)cc2)nc2ccccc21	143*	-6	1	13*	175*	3.9*	8
Cc1cccc(-n2c(=S)[nH]c3nc4c(cc3c2=O)COC(C)(C)C4)c1	.	9	-10	18*	.	.	-1
COC(=O)c1ccc(CSc2nc(N)cc(N)n2)cc1	105	0	1	-1	19	1.4	.
Cc1ccc(OC(=O)c2cccc(S(=O)(=O)N(C)C)c2)c(-n2nc3ccccc3n2)c1	112	-13	-11	1	32	2.8	.
CCCCOC(=O)CSc1nc2ccccc2o1	.	2	-12	12*	.	.	3
O=C(Nc1ccc(Cl)cc1)c1ccncc1	99	0	-2	-2	10	1.3	.
CCc1cccc(CC)c1N(COC)C(=O)Cn1ccccc1=N	98	2	-2	13*	-9	1.3	-2
CC(Sc1ncnc2ccccc12)C(=O)Nc1ccc2c(c1)OCCO2 (centres undefined)	90	3	-17	0	3	0.73	.
COCCCNC(=O)Nc1ccc(Br)cc1Cl	111	5	-2	11*	13	1.4	4
Cc1ccc(C(=O)NNC(=S)NC(=O)COc2ccccc2)cc1	102	3	-5	14*	-2	0.79	3
O=C(Nc1ccc2sccc2c1)c1cccc(N2C(=O)CCC2=O)c1	140*	4	-5	15*	13	1.9	4
COc1cc(C(C)=O)ccc1OC(=O)c1cc2cccc(OC)c2oc1=O	101	3	-6	53*	8	1.6	3
Cc1[nH][nH]c(=O)c1C(c1ccc([N+](=O)[O-])cc1)c1c(C)[nH][nH]c1=O	.	10	-10	11*	.	.	0
C/C(=N\NC(=O)c1ccc(N2CCCC2=O)cc1)c1ccncc1	.	6	-13	15*	.	.	0
C=CCN(c1ccccc1Cl)S(=O)(=O)c1cccc(C(=O)OCC(=O)N(C)C2CCS(=O)(=O)C2)c1 (centres undefined)	98	-4	6	-1	0	1.1	.
CC(C)CC(=O)NC(c1ccccc1Cl)c1c(O)ccc2ccccc12 (centres undefined)	98	7	-5	21*	2	0.61	2
O=C(CSc1nnc(CNc2ccc(F)cc2)o1)c1ccccc1	99	-2	0	1	5	1.4	.
CCOc1ccc(-c2cc(C(=O)N3CCN(c4ccccn4)CC3)c3ccccc3n2)cc1	116	2	-48	2	36	1.3	.
Cc1cc(C(=O)N/N=C2\CCCc3ccccc32)c(C)o1	101	1	5	4	-68	1.8	.
Cc1[nH]c2ccccc2c1C(=O)Cn1c(=O)oc2ccccc21	98	-4	.	-3	-2	0.88	.
CC1CCCCN1C(=O)Cn1cnc2cc([N+](=O)[O-])ccc2c1=O (centres undefined)	100	-5	-22	1	13	0.74	.
O=C(O)c1sc2cccc(Cl)c2c1Cl	88	5	-7	1	2	0.91	.
CCNS(=O)(=O)c1ccc(NS(=O)(=O)c2cc(C)ccc2C)cc1	98	-2	-15	13*	-1	0.9	0
CNC(=O)c1cc(NC(=O)CCn2nc(-c3ccccc3)c3ccccc3c2=O)ccc1OC	.	2	0	-2	.	.	.
COCCNS(=O)(=O)c1cc(C)c(C)cc1C	92	-2	-7	-2	-9	1.1	.
O=[N+]([O-])c1ccccc1N(CC1CO1)S(=O)(=O)c1ccccc1 (centres undefined)	99	-7	4	-3	12	1.2	.
CC(C)OCCCNC(=O)Nc1cccc2ccccc12	101	3	2	13*	-1	0.9	0
Cc1ccc(S(=O)(=O)N2CCOCC2)cc1C(=O)N1CCOCC1	99	1	-6	-2	-7	0.94	.
CC(=C/c1ccccc1)/C=N/NC(=O)c1ccccn1	.	-13	-68	32*	.	.	-2
